The record followed here is ChEMBL document CHEMBL1124779, “Synthesis and antitumor activity of 1-[[(dialkylamino)alkyl]amino]-4-methyl-5H-pyrido[4,3-b]benzo[e]- and -benzo[g])indoles. A new class of antineoplastic agents” (1990).

Experiment [1] deals with L1210. Briefly: Tested for cytotoxicity in the multiple tumor disk diffusion soft agar assay at the dose of 15 ug/disk against leukemia L1210; range is 450-600. It is filed as functional, Mus musculus. In short, it runs like this:
(§1)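 Soft agar disk diffusion: bottom layer 0.8% noble agar, top layer 0.47% noble agar, both in 1:1 CMRL-Fischer medium with 11% horse serum. Top layer seeded with 5×10^3 L1210 cells or 10^6 solid tumor cells (C38, PO3). Drug applied on a dried 6-mm filter-paper disk. Incubation 7-11 days. Inhibition zone measured by inverted microscope, in units (1 unit = 30 μm).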
(A growth-free zone around the sample is the usual read-out of agar diffusion tests.)

Experiment [2] relates to P388. Briefly: In vitro cytotoxicity was determined against P388 leukemia cells. It is filed as functional. The note with it: Mus musculus, read-out: ID50 (the source's name). An outline of the steps: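 P388 cells in exponential growth, RPMI 1640 with 2 mM glutamine, 10 μM 2-mercaptoethanol and 10% FCS, 5% CO2, 37 °C. Cells at 10^5 cells/mL. Drugs in distilled water added on day 0. Cells counted by Coulter counter after 96 h. ID50 (μg/mL, 50% inhibition of proliferation) estimated by regression of concentration/response data.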

Experiment [3] deals with P388. Description: In vivo T/C (survival time treated/survival time control x 100) was determined against P388 leukemia cells at 40 mg/Kg. It is filed as functional, Mus musculus. An outline of the steps:
(§2)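 B6D2 F1 mice, at least five per group, were inoculated ip on day 0 with 10^6 viable P388 cells (25 mL/kg). Compounds were dissolved in distilled water and given ip (25 mL/kg) daily on days 1–4. Mortality was checked daily, with necropsy of dead animals. T/C×100 was median survival, treated versus control. Survivors beyond 50 days counted as cured and were excluded from the median.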

Experiment [4] is described as follows: Cytotoxicity in the multiple tumor disk diffusion soft agar assay at the dose of 15 ug/disk against solid tumor C38. It is filed as functional, Mus musculus. In short, it runs like this: as §1
The subject of experiment [5] is L1210. Briefly: Cytotoxicity in the multiple tumor disk diffusion soft agar assay at the dose of 15 ug/disk against leukemia L1210. It is filed as functional, Mus musculus. In short, it runs like this:
as §1

A short description of experiment [6]: Cytotoxicity in the multiple tumor disk diffusion soft agar assay at the dose of 15 ug/disk against solid tumor PO3. It is filed as functional, Mus musculus. An outline of the steps:
as §1

Experiment [7] is described as follows: Tested for cytotoxicity in the multiple tumor disk diffusion soft agar assay at the dose of 15 ug/disk against solid tumor C38; range is 450-525. It is filed as functional, Mus musculus. An outline of the steps: as §1
The subject of experiment [8] is L1210. Briefly: Tested for cytotoxicity in the multiple tumor disk diffusion soft agar assay at the dose of 15 ug/disk against leukemia L1210; range is 475-600. It is filed as functional, Mus musculus. In short, it runs like this:
as §1

The test system of experiment [9] is L1210. Description: Tested for cytotoxicity in the multiple tumor disk diffusion soft agar assay at the dose of 15 ug/disk against leukemia L1210; range is 450-525. It is filed as functional, Mus musculus. An outline of the steps:
as §1

In experiment [10] the test system is L1210. Description: Tested for cytotoxicity in the multiple tumor disk diffusion soft agar assay at the dose of 15 ug/disk against leukemia L1210; range is 550-680. It is filed as functional, Mus musculus. In short, it runs like this: as §1
Experiment [11] has as its system P388. Briefly: In vivo T/C (survival time treated/survival time control x 100) was determined against P388 leukemia cells at 20 mg/Kg. It is filed as functional, Mus musculus. An outline of the steps: as §2
Experiment [12] can be described thus: Tested for cytotoxicity in the multiple tumor disk diffusion soft agar assay at the dose of 15 ug/disk against solid tumor PO3; range is 300-450. It is filed as functional, Mus musculus. An outline of the steps:
as §1

Experiment [13] has as its system L1210. Briefly: Tested for cytotoxicity in the multiple tumor disk diffusion soft agar assay at the dose of 15 ug/disk against leukemia L1210. It is filed as functional, Mus musculus. An outline of the steps: as §1
The subject of experiment [14] is L1210. Description: Tested for cytotoxicity in the multiple tumor disk diffusion soft agar assay at the dose of 15 ug/disk against leukemia L1210; U = 32 uM. It is filed as functional, Mus musculus. In short, it runs like this: as §1
A short description of experiment [15]: Tested for cytotoxicity in the multiple tumor disk diffusion soft agar assay at the dose of 15 ug/disk against solid tumor C38; U = 32 uM. It is filed as functional, Mus musculus. In short, it runs like this:
as §1

For experiment [16], the system named is L1210. Briefly: Tested for cytotoxicity in the multiple tumor disk diffusion soft agar assay at the dose of 15 ug/disk against leukemia L1210; range is 300-380. It is filed as functional, Mus musculus. In short, it runs like this: as §1
A short description of experiment [17]: Tested for cytotoxicity in the multiple tumor disk diffusion soft agar assay at the dose of 15 ug/disk against solid tumor PO3. It is filed as functional, Mus musculus. An outline of the steps: as §1
Experiment [18] concerns L1210. Briefly: In vivo T/C (survival time treated/survival time control x 100) was determined against L1210 leukemia cells at 40 mg/Kg. It is filed as functional, Mus musculus. An outline of the steps: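 B6D2 F1 mice, at least five per group, were inoculated ip on day 0 with 10^5 viable L1210 cells (25 mL/kg). Compounds were dissolved in distilled water and given ip (25 mL/kg) on days 1–4. Deaths were checked daily, with necropsy to separate tumor from toxic death. T/C×100 was median survival of treated over controls. Mice surviving over 50 days counted as cured and were excluded from the median.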

Each structure is given as a SMILES string. Values after ≈ are worked out from the molar mass of the structure shown.

With `CCN(CC)CCCNc1ncc(C)c2c1c1c3ccccc3ccc1n2C`, the Cytotoxicity in the experiment on L1210 [1] came out at 450 U; in experiment [4] it was 520 U. Also, the IC50 with P388 [2] came to 0.1 µg/mL (≈ 0.267 µM). In addition, the “T/C x100” value with P388 [3] worked out at 124.

As for `Cc1cnc(NCCCN(C)C)c2c3c4ccccc4ccc3n(C)c12`, the IC50 in the experiment on P388 [2] is 0.05 µg/mL (≈ 0.144 µM). Besides, the Cytotoxicity is recorded as 425 U with L1210 [5], 550 U in [6], 450 U in experiment [7] and 475 U in the experiment with L1210 [8]. In addition, in the experiment with P388 [3], the “T/C x100” value amounted to 164.

As for `COc1ccc2c(ccc3[nH]c4c(C)cnc(NCC(C)CN(C)C)c4c32)c1` (configuration not stated), the IC50 in the experiment on P388 [2] is 0.55 µg/mL (≈ 1.46 µM). In addition, the Cytotoxicity in the experiment on L1210 [5] is on record as 425 U; in experiment [6], 375 U; in experiment [4] it was 425 U; in the experiment with L1210 [9], 450 U. Also, the “T/C x100” value in the experiment with P388 [3] was 151.

On to `COc1ccc2c(ccc3c2c2c(NCCCN(C)C)ncc(C)c2n3C)c1`, for which, in the experiment on P388 [2], the IC50 amounted to 0.5 µg/mL (≈ 1.33 µM). Besides, the Cytotoxicity with L1210 [5] turned out to be 425 U; in experiment [6], 200 U; with L1210 [10], 550 U; in experiment [4], 325 U. Besides, the “T/C x100” value in the experiment on P388 [3] was found to be 150.

Regarding `Cc1c[nH]c(NCCCN(C)C)c2c3ccc4c(O)cccc4c3nc1-2`, the IC50 with P388 [2] worked out at 0.05 µg/mL (≈ 0.143 µM). Besides, the Cytotoxicity in the experiment on L1210 [5] is 450 U; in [12], 300 U; in [4] it was 400 U; in the experiment on L1210 [13], 500 U. Moreover, the “T/C x100” value with P388 [11] was found to be 169.

For the compound `CCN(CC)CCCNc1ncc(C)c2c1c1ccc3ccccc3c1n2C`, the Cytotoxicity with L1210 [14] is 450 U; in experiment [15] it was 500 U; in the experiment on L1210 [16], 300 U; in experiment [17], 200 U. The IC50 in the experiment with P388 [2] is 0.375 µg/mL (≈ 1 µM). The “T/C x100” value in the experiment on P388 [11] is listed as 108.

In the case of `CCN(CC)CCCNc1[nH]cc(C)c2nc3ccc4cc(OC)ccc4c3c1-2`, the IC50 in the experiment with P388 [2] came to 1 µg/mL (≈ 2.56 µM). Moreover, the “T/C x100” value with P388 [3] was 189; with L1210 [18], 112.
